WT yeast gro inh – growth inhibition of WT yeast, mitochondrial fusion screen | mitochondrial fusion phenotypic screen, WT strain | inhibition, % at 10 µM | actives 2.1% (n = 190,000); in the data active = inhibition above about 58%; tested in S. cerevisiae
SKKanGAS inh – blocks kanamycin growth of S. pyogenes SKKanGAS strain. BacTiter-Glo, 6 h. inhibition, % at 7.5 µM. actives 1.3% (n = 300,000);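 active = mean replicate score, as percent of positive control median, at least 50; inconclusive = mean below 50 but one replicate at or above 50; inactive = mean and every replicate below 50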;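 also: strain carries kanamycin resistance gene driven by streptokinase promoter and grows in 40 µg/ml kanamycin; loss of luminescence reflects streptokinase promoter inhibition or plain growth inhibition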
Autophagy mod – modulators of autophagy; MEF GFP-LC3 puncta imaging; test concentration mostly 10 µM; calls only at 10 µM (by protocol); actives 0.98% (n = 190,000);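 active = percentage of spot-positive cells more than 3 SD above its plate mean, without a fluorescence outlier flag or 80% toxicity; inconclusive = no clear call, values can overlap the other calls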
Rad51 HR inh – Rad51 (human) homologous recombination inhibition | Q06609 | hRad51 DNA strand exchange, fluorescence dequenching | inhibition, % at 10 µM | actives 0.085% (n = 200,000) | AID 1385;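 active = inhibition above 40% at the single screening dose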
Target sequence (Q06609 whole entry, looked up): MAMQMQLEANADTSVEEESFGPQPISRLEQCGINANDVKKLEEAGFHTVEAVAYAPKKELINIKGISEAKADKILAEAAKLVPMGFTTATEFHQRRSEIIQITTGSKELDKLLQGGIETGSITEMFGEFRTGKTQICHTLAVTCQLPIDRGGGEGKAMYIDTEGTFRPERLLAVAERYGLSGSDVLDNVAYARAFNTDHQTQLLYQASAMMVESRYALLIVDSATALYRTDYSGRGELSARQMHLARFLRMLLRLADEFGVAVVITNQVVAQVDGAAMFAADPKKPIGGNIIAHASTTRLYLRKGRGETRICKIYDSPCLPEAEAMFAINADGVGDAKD
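System: human Rad51 nucleoprotein filaments preassembled on unlabelled ssDNA. Reagent: labelled 47-mer dsDNA for strand exchange. Schedule: 30-min compound preincubation and 15-min exchange, both room temperature. Measured by: FRET fluorescence dequenching, excitation 485 nm, emission 520 nm. Read-out: Fluorescence-based percent inhibition, control- and blank-normalised. Benchmarks: plate controls and plate blanks.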
KCC2 mod – modulators of human KCC2 chloride dependent transport; Q9H2X9; KCC2 cells, thallium flux FluoZin-2 fluorescence; B-score of Tl+ flux slope (higher = more flux/activation; lower = inhibition) at 10 µM; actives 2.2% (n = 190,000); AID 1456;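 active = thallium flux slope and its plate-corrected score both differing from the plate sample mean at a set confidence after two filtering rounds, in either direction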;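 also: slope of fluorescence scaled to starting intensity during 10 to 20 s after thallium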
Ins promoter up – MIN6 insulin promoter up-regulation. actives 0.3% (n = 190,000). z-score at 5 µM. AID 1625. MIN6 insulin promoter-GFP reporter, high-content imaging; hits give high values;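 active = z-score above 3 at 5 µM with at least 500 cells counted in the well; inconclusive = wells under 500 cells, flagged as cytotoxic or low count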
KCC2 secondary – confirmation of human KCC2 transport modulators; shares compounds with KCC2 mod; HEK293-KCC2, thallium flux, FluoZin2 fluorescence; hits give high values; normalised thallium flux (F/F0 slope) at 10 µM; actives 15% (n = 3,700); AID 1713;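 active = thallium flux slope above the same plate's solvent-only control mean plus 3 SD; inconclusive = the two replicate wells disagree; inactive = no significant difference from solvent-only control wells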
KCC2 bumet counter – thallium flux persisting under bumetanide in KCC2 cells, counter-screen secondary assay. normalized thallium flux at 10 µM. HEK293-KCC2 + bumetanide/ouabain, thallium flux FluoZin2; hits give high values. actives 49% (n = 3,700). shares compounds with KCC2 mod;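 active = thallium entry rate above the same plate's blocked-transporter control wells by more than 3 SD; inconclusive = the two repeat wells disagree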;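 also: raw slope of fluorescence over initial fluorescence between 10 and 20 s after thallium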
KCC2 secondary2 – KCC2 (human) modulation, second secondary assay | actives 23% (n = 3,700) | shares compounds with KCC2 mod | HEK293-KCC2, thallium flux FluoZin2 fluorescence; actives lie on both sides; F/F0 rise rate, 10–20 s post-thallium | normalized thallium flux at 10 µM;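 active = thallium flux slope more than 3 SD above or below the plate's solvent-only control mean, mostly below; inconclusive = the two repeat wells disagreed; inactive = no significant shift from solvent-only controls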
HEK counter1 – acts in parental HEK cells, KCC2 counter-screen. shares compounds with KCC2 mod. HEK293 parental cells, thallium flux FluoZin2, ouabain; baseline-ratio fluorescence slope, 10–20 s after thallium. thallium flux rate (normalised fluorescence) at 10 µM. actives 46% (n = 3,700). AID 1716;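 active = thallium flux rate significantly above the same plate's solvent-only control wells, beyond their mean plus 3 SD; inconclusive = the two replicate wells gave conflicting results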
KCC2 ouabain – KCC2 (human) modulation, ouabain retest; shares compounds with KCC2 mod; HEK293-KCC2, thallium flux FluoZin2 fluorescence; bidirectional: low = inhibitor, high = activator; raw Tl+ flux slope (below DMSO = inhibition, above = activation) at 10 µM; actives 48% (n = 3,700); AID 1717;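 active = thallium flux slope beyond 3 SD from same-plate DMSO control mean in most replicates, usually higher, sometimes lower; inconclusive = repeat tests gave conflicting results; inactive = no significant difference from controls in most replicates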;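 also: slope of initial-normalized fluorescence between seconds 10 and 20 after thallium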
HEK counter2 – parental HEK flux effect, counter-screen 2 | shares compounds with KCC2 mod | HEK293 parental, thallium flux FluoZin-2 fluorescence slope | thallium flux slope at 10 µM | actives 33% (n = 3,700);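 active = thallium flux slope above the same plate's solvent-control mean plus 3 SD in both duplicate wells; inconclusive = duplicate wells that disagreed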;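 also: run without ouabain in cells lacking the KCC2 cotransporter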
Hits are given with their value; . = inactive; ? = inconclusive; / = no result given; + = active, no number. In the library only some 4.2% were active in any assay of this set; here they are far more common.

SMILES	WT yeast gro inh	SKKanGAS inh	Autophagy mod	Rad51 HR inh	KCC2 mod	Ins promoter up	KCC2 secondary	KCC2 bumet counter	KCC2 secondary2	HEK counter1	KCC2 ouabain	HEK counter2
CCC(C)(NC(=O)c1ccc2c(c1)OCO2)C(=O)NC1CCCCC1 (centres undefined)	.	.	.	.	.	.	/	/	/	/	/	/
C/C(=N\NC(=S)Nc1cccc(C)c1)c1ccco1	.	.	.	.	78.4	.	0.0277	0.0852	?	0.0633	0.0578	0.0624
CCc1ccc(Nc2nnc(SCC(=O)Nc3cccc(S(=O)(=O)NC4=NCCCCC4)c3)s2)cc1	.	.	.	.	-7.4	.	.	0.0078	0.026	.	0.011	.
O=C(NNC1=Nc2ccccc2SC1)c1ccc(Cl)cc1	/	90.5	/	.	5.55	.	.	0.0112	.	0.00967	.	?
O=C(/C=C/c1cn(CC(O)CN2CCCCC2)c2ccccc12)c1cccs1 (centres undefined)	.	.	+	.	4.6	4.6	.	.	0.024	.	0.016	.
Cc1cc(-c2nnc(CCC(=O)N(C)C(C)c3cccs3)o2)no1 (centres undefined)	/	.	/	.	.	/	/	/	/	/	/	/
O=C(Nc1nc(-c2ccccc2)cs1)c1ccccc1NS(=O)(=O)c1ccc(F)cc1	78	85	.	/	-6.5	.	.	?	0.017	?	0.0096	.
CC(=O)Nc1ccc2c(c1)N(S(=O)(=O)c1cccs1)CCC2	/	.	/	/	/	/	/	/	/	/	/	/
CC(=O)NCCOc1nc(N(C)C)nc(N2CCOCC2)n1	.	.	.	.	.	.	/	/	/	/	/	/
O=S(=O)(CCOc1ccccc1)c1nc2ccccc2[nH]1	.	.	.	.	/	.	.	.	.	.	.	.
O=C(Nc1ccc(Cl)cc1)N1CCN(c2ccccc2)CC1	.	.	.	.	.	.	/	/	/	/	/	/
Cc1ccc(NC(=O)/C(=C\C=C\c2ccccc2)NC(=O)c2ccccc2)cc1	.	.	.	.	-4	.	?	.	.	.	0.013	.
Cc1cc2cc(C(c3nnnn3Cc3ccccc3)N3CCc4ccccc43)c(=O)[nH]c2cc1C (centres undefined)	.	.	.	/	/	.	.	.	.	.	0.014	.
O=C(Nc1ccccc1)C1=C[C@@H](c2ccccc2)C[C@@H](OCc2ccc(CO)cc2)O1	.	.	.	.	.	/	/	/	/	/	/	/
CCCCn1c(SCC(=O)NCc2ccccc2)nc2ccc(N3CCOCC3)cc2c1=O	.	.	.	.	3.99	.	.	0.016	.	0.0112	?	?
C=CCOC(=O)c1cn(CC)c2nc(C)ccc2c1=O	.	.	.	.	.	/	/	/	/	/	/	/
CCOc1ccc(NC(=O)CSc2nnc(CCNC(=O)c3ccc(OC)cc3)n2CC)cc1	.	/	.	/	/	.	.	?	.	.	.	?
O=C(NCCCN1CCOCC1)c1cnccn1	/	.	/	/	/	/	/	/	/	/	/	/
CCOc1ccc(NC(=O)CSc2nc(=O)n(CCCN3CCOCC3)c3c2CCC3)cc1	/	.	/	/	/	/	/	/	/	/	/	/
CCOC(=O)c1sc(-c2ccc(Cl)cc2Cl)nc1O	/	.	/	.	9.2	/	.	0.0199	.	0.017	0.0262	0.0134
C(=N\NC1=Nc2cccc3cccc1c23)/c1ccccn1	68	.	.	.	-4.4	.	?	.	.	.	0.016	.
Cc1ccc(C2(C(F)(F)F)NC(=O)N3CCCN=C3S2)cc1 (centres undefined)	.	.	.	.	3.9	.	.	.	.	.	.	.
C=CCn1c(-c2cccc3ccccc23)n[nH]c1=S	.	.	.	.	.	.	/	/	/	/	/	/
CCN(CC)c1ccc(/C=N/NC(=S)NCc2ccco2)cc1	67	.	.	.	.	.	/	/	/	/	/	/
Cc1ccc(C)c(/C=N/n2cc(-c3ccccc3)[nH]c2=S)c1	71	.	.	.	21	/	0.013	0.047	.	0.055	0.041	0.014
SMILES	WT yeast gro inh	SKKanGAS inh	Autophagy mod	Rad51 HR inh	KCC2 mod	Ins promoter up	KCC2 secondary	KCC2 bumet counter	KCC2 secondary2	HEK counter1	KCC2 ouabain	HEK counter2
C#CCOCCOCCOCCNc1nc(N2CCN(C(=O)[C@H]([C@@H](C)CC)n3cc([C@@H](N)CC(C)C)nn3)CC2)nc(N2CCN(C(=O)[C@H]([C@@H](C)CC)n3cc([C@@H](N)CC(C)C)nn3)CC2)n1	.	.	.	.	.	.	/	/	/	/	/	/
NC(=S)NC(c1ccccc1)c1ccncc1 (centres undefined)	/	.	/	/	/	/	/	/	/	/	/	/
CCn1nnc(NC(=S)NC(=O)c2ccc(-c3cccc(Cl)c3)o2)n1	/	.	/	/	67	.	?	0.085	0.065	0.057	0.066	0.054
O=C(Nc1nc2ccccc2s1)C1CCCN1S(=O)(=O)c1ccc(Cl)cc1 (centres undefined)	/	.	.	.	/	/	.	.	.	.	.	.
Cc1ccc(CSc2ncnc3c2cnn3-c2ccccc2)cc1	.	.	.	.	.	.	/	/	/	/	/	/
Cn1/c(=N\NC(=O)c2ccccc2Cl)sc2ccccc21	.	.	.	.	.	.	/	/	/	/	/	/
COc1ccccc1C(=O)Nc1ccc2c(c1)nc1n2CCN(C2CCCCC2)C1	/	.	/	/	/	/	/	/	/	/	/	/
CC(C)(C)NC(=O)C(c1ccncc1)N(Cc1ccco1)C(=O)c1ccc(-c2ccccc2)[nH]1 (centres undefined)	.	.	.	.	-5	.	.	.	0.024	.	?	.
O=C(Nc1ccc(S(=O)(=O)N2CCCC2)cc1)C1CC(=O)N(c2ccc(F)cc2)C1 (centres undefined)	/	.	/	/	/	/	/	/	/	/	/	/
O=S(=O)(N/N=C\c1ccc2c(c1)OCO2)c1ccc(F)cc1	/	.	/	/	/	/	/	/	/	/	/	/
CCCc1ccc(OC(=O)c2cccs2)cc1	.	.	.	.	/	/	/	/	/	/	/	/
COc1cc(/C=C2\SC(=S)N(NS(=O)(=O)c3ccc(C)cc3)C2=O)cc(OC)c1OC	/	.	/	/	7.8	.	.	0.022	.	0.014	.	.
Cc1ccc(NC(=O)C2CCN(S(=O)(=O)c3c(C)noc3/C=C/c3ccco3)CC2)nc1	.	.	.	.	.	.	/	/	/	/	/	/
O=C(Nc1nc(-c2ccccc2)cs1)c1cccs1	.	.	.	.	.	.	?	0.0094	.	.	?	.
CCCCn1nnc(NC(=O)c2ccc(-c3cccc(Cl)c3)o2)n1	.	.	.	.	.	/	/	/	/	/	/	/
O=C(CN(Cc1ccccc1)S(=O)(=O)c1ccc2c(c1)OCCO2)Nc1ccc2c(c1)OCCO2	.	.	.	.	/	.	.	.	0.025	0.0062	?	.
C=CCn1c(-c2cc(-c3ccc(C)cc3)nc3ccccc23)n[nH]c1=S	.	.	.	.	36.5	.	0.0147	0.107	.	0.0309	0.0519	0.0122
Cc1cc(C)cc(C(=O)OCC(=O)NCc2cccs2)c1	.	.	.	/	.	.	/	/	/	/	/	/
CCCCCCCCCCC[N+](C)(C)CC/C=C1/c2ccccc2Sc2ccc(Cl)cc21	/	89.9	/	/	/	/	/	/	/	/	/	/
